Bioassay records from PubChem BioAssay.
Insulin prom act = TRM-6 insulin promoter activation. activation, % at 2 µM. hit rate 0.81% among 130,000. TRM-6 cells, insulin promoter eGFP reporter, imaging; plate-scaled: unstimulated 0, stimulated control 100;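 active = activation at 2 µM above a set limit, confirmed on inspection of the cell images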;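 also: share of cells whose green reporter signal exceeds an intensity cutoff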
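System – human fetal islet-derived TRM-6 cells with tamoxifen-inducible insulin promoter–eGFP reporter · Amount – 1,000 cells per well · Schedule – overnight tamoxifen, then two-day compound incubation at 37 °C · Detection – high-content imaging of fixed cells with Hoechst nuclear stain · Read-out – percent cells above green-intensity threshold, converted to percent activation versus plate controls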
* hit, by the source's call. The full list was thinned out, with hits kept by preference.

SMILES	Insulin prom act
Cc1ccc(S(=O)(=O)CCC(=O)OCC(=O)NCc2ccc(Cl)cc2)cc1	8.3
Cc1ccc(NC(=O)CCSCCC(=O)Nc2ccc(C)c(C)c2)cc1C	2.6
O=C(c1ccc([N+](=O)[O-])cc1)N1CCSC1c1cccc(Cl)c1 (centres undefined)	7.7
O=C(Cn1nc(C(F)(F)F)c2c1CCC2)NC1CCCCC1	-8.3
CC(C)CCN1CCNC(=O)C1CC(=O)Nc1ccc(F)cc1 (centres undefined)	185.7*
O=C(NC1CCCCC1)N1CCN(c2ncccn2)CC1	0.0
Cc1ccc(NS(=O)(=O)c2cc(OCC(N)=O)c(C)cc2Cl)cc1	0.0
Cc1cccc(N(CC(=O)NCCC2=CCCCC2)S(C)(=O)=O)c1C	-3.3
COc1ccc(Cl)cc1NC(=O)CN(C)CC(=O)Nc1ccc(C)cc1Br	-7.1
CS(=O)(=O)N(CC(=O)NCc1ccco1)c1ccccc1Cl	-7.1
O=C(c1ccncc1)N1CCN(C(=O)c2cccs2)CC1	4.5
O=C(Nc1cccnc1)c1ccc(COc2ccccc2Cl)o1	0.0
CCOC(=O)N1CCC(NC(=O)c2cc(C(=O)Nc3ccc(S(=O)(=O)N4CCOCC4)cc3)ccc2CO)CC1	5.9
O=C(CCCSc1nc2ccccc2[nH]1)N1CCN(c2ccc([N+](=O)[O-])cc2)CC1	5.5
CC1(C)NC(=O)N(CC(O)COc2ccccc2-c2ccccc2)C1=O (centres undefined)	-6.7
Cc1ccc(CSC2=NCCN2S(=O)(=O)c2ccccc2)cc1	464.3*
CCOc1ccc(C(=O)CSCC(=O)O)cc1	5.9
Fc1ccc(-c2csc(N3CCSCC3)n2)cc1	109.1
COc1ccc(N2CCN(S(=O)(=O)c3cccs3)CC2)cc1	500.0*
CCCCc1ccc(S(=O)(=O)N2CCN(C(=O)c3ccco3)CC2)cc1	7.1
CCCC12CN3CC(C)(CN(C1)C3c1ccco1)C2=O (centres undefined)	5.6
Cc1cc(C)n(CC(O)Cn2c3ccccc3c3ccccc32)n1 (centres undefined)	314.3
S=C(Nc1ccccc1)N1CCCCCCC1	7.1
CCOCCCn1c(=S)[nH]c2cc(C(=O)N3CCC(C(N)=O)(N4CCCCC4)CC3)ccc2c1=O	-6.7
CN(C)CCCNC(=S)NCCNc1nc2cc3c(cc2cc1C#N)OCO3	-8.3
SMILES	Insulin prom act
Fc1ccc(COc2ccc(Cl)cc2/C=N/Nc2nc(N3CCCC3)nc(N3CCCC3)n2)cc1	658.3*
CCc1cccc(NC(=O)C2CCCC2)c1	-5.4
Cc1cc(C)cc(Oc2ccccc2/C=N\O)c1	223.3*
O=C(CNC(=O)c1cccc(F)c1)N/N=C/c1ccc([N+](=O)[O-])s1	7.1
CC1(C)CC(=O)c2cnc(NC(=O)CSc3nc4ccccc4o3)nc2C1	523.1*
Cc1nn2c3c(cnc2c1-c1ccccc1)C(=O)CC(c1ccco1)C3 (centres undefined)	136.4*
COc1cc(OC)cc(-c2nn[nH]n2)c1	-3.4
CCOc1ccc(OCCN2C(=O)NC(Cc3c[nH]c4ccccc34)C2=O)cc1 (centres undefined)	533.3*
CCCn1c(SCC(=O)N2c3ccc(F)cc3CCC2C)nnc1-c1ccccn1 (centres undefined)	304.8
Cc1ccccc1N(CC(=O)O)S(C)(=O)=O	475.0*
CCN(C(=O)CCc1nc(-c2ccccc2F)no1)c1cc(OC)ccc1OC	-7.9
CCC(C(=O)NCc1ccco1)N(C(=O)CNS(=O)(=O)c1ccccc1)c1ccc(OC)cc1 (centres undefined)	0.0
CCOC(=O)C1CCCN(C(=S)Nc2ccc(OC)cc2)C1 (centres undefined)	0.0
O=C(NC(=S)Nc1ccc(S(=O)(=O)Nc2nccs2)cc1)c1cccc(F)c1	-74.1
CCOC(=O)Cc1c(C)nc2c(-c3cccc(Br)c3)c[nH]n2c1=O	181.5
CCN(C(=O)Cc1ccc(Br)cc1)C1CCCCC1	5.4
COc1ccc(-n2c(C(C)n3nc(C)c([N+](=O)[O-])c3C)n[nH]c2=S)cc1 (centres undefined)	515.4*
CC1(C)COC(c2coc3ccccc3c2=O)OC1	-100.0
CCN(CC)c1ccc(C2NC(=O)NC(C)=C2C(=O)Nc2ccccc2)cc1 (centres undefined)	109.1
CCN1/C(=C/c2ccc3cc(C)ccc3[n+]2CC)Sc2ccccc21	170.3
O=C(CNC(=S)N(Cc1ccccc1)Cc1cccs1)NCc1ccc(F)cc1	0.0
Oc1ccc(N2CCN(C(c3ccccn3)c3nnnn3C3CCCC3)CC2)cc1 (centres undefined)	-85.7
Cn1nnnc1SCC(=O)Nc1ccccn1	92.9*
Cc1cc(NC(=O)CSc2nc3c([nH]c4ccccc43)c(=O)n2-c2cccc(C(F)(F)F)c2)no1	-5.3
CC(=O)Nc1ccc(S(=O)(=O)Nc2nccc(/C=C/c3ccc(Cl)cc3)n2)cc1	-61.1
SMILES	Insulin prom act
Cc1ccc(CNc2ccc3c(c2)OCO3)cc1	440.5*
COc1ccc(OCC(=O)Nc2ccc(N3CCN(C(=O)c4ccccc4C)CC3)cc2)cc1	0.0
CCN(CC)c1nc2ccccc2nc1-n1nc(C)cc1C	-6.7
Clc1ccc(-c2nc(Cc3ccccc3)no2)cc1	83.9*
CCOC(=O)C1CCN(CCC(=O)Nc2ccc(F)cc2)CC1	7.7
O=C(COC(=O)CN1C(=O)C2CCCCC2C1=O)Nc1cc(S(=O)(=O)N2CCOCC2)ccc1Cl (centres undefined)	-7.1
CCOc1ccc(-c2cc(C(=O)OC)[nH]n2)cc1	0.0
O=C(N1CCCCCC1)N1CCN(C(=O)N2CCOCC2)CC1	487.5*
CCc1nnc(NS(=O)(=O)c2ccc(N3C(=O)c4ccc(C(=O)O)cc4C3=O)cc2)s1	-5.3
COc1ccccc1-c1c(C)oc2cc(OCC(=O)OCc3ccccc3)ccc2c1=O	0.0
CCOC(=O)N1CCN(C(=O)Cc2cccs2)CC1	7.1
CC(=NCCCN(C)C)C1=C(O)c2ccccc2C1=O	-6.5
O=C(CC1CCCCC1)N1CCCC(c2nc(-c3ccc(S(=O)(=O)N4CCCC4)cc3)no2)C1 (centres undefined)	9.1
CCP(=O)(c1ccccc1)C(C)(C)O (centres undefined)	7.1
CCOc1ccccc1NC(=S)N1CCN(c2nc(-c3ccc(F)cc3)cs2)CC1	5.3
C=CCOc1c(Br)cc(/C=N/n2c(CC)n[nH]c2=S)cc1Br	3.8
Cc1sc(NC(=O)CN2CCOCC2)c(C(=O)c2ccccc2)c1C	75.0*
O=c1oc2ccc(Br)cc2cc1S(=O)(=O)c1ccc(F)cc1	8.1
Cc1cccc(NC(=O)N2CCC(n3nnc4cc(C)ccc43)CC2)c1	0.0
CCN(CCCNC(=O)CCCOc1cc(=O)n(C)c2ccccc12)Cc1ccccc1	0.0
COc1ccc(/C=N/NC(=O)CN2CCSCC2)cc1C	2.6
O=C(O)c1ccccc1C(=O)N1CCN(C(=O)c2ccccc2Cl)CC1	6.7
Cn1c(SCC(=O)NCc2ccco2)nnc1-c1ccc(S(=O)(=O)N2CCOCC2)cc1	-6.1
CCOC(=O)/C(C#N)=C1/C=CN(C)C=N1	0.0
O=C(COC(=O)CCc1ccc(S(=O)(=O)N2CCOCC2)cc1)NCc1ccccc1Cl	0.0
SMILES	Insulin prom act
CCNC(=O)C/C(C)=N/NC(=O)C(=O)Nc1ccc(CC)cc1	-7.1
COCCNC(=O)COC(=O)/C=C/c1cnc2ccccc2n1	9.3
COc1ccccc1NC(=O)CCc1nc(-c2cccs2)no1	82.8*
O=C1OC(N2CCN(C(=O)C3CCCO3)CC2)c2ccccc21 (centres undefined)	172.7*
COc1cc(/C=N/NC(=O)CCc2c(C)n[nH]c2C)cc(OC)c1OC	3.7
Cc1cc(S(=O)(=O)Nc2ccc(F)cc2)c(C)s1	-7.1
